Laboratory results: ChEMBL document CHEMBL1132574, “Metallopeptidase inhibitors of tetanus toxin: A combinatorial approach” (J Med Chem, 1999)
pKi: −log10 of the molar value.

These molecules were tested against T1, Tetanus toxin (Clostridium tetani (strain Massachusetts / E88), UniProt P04958) (assay: Inhibition of tetanus neurotoxin (TeNt)).
T1 sequence (P04958 whole entry): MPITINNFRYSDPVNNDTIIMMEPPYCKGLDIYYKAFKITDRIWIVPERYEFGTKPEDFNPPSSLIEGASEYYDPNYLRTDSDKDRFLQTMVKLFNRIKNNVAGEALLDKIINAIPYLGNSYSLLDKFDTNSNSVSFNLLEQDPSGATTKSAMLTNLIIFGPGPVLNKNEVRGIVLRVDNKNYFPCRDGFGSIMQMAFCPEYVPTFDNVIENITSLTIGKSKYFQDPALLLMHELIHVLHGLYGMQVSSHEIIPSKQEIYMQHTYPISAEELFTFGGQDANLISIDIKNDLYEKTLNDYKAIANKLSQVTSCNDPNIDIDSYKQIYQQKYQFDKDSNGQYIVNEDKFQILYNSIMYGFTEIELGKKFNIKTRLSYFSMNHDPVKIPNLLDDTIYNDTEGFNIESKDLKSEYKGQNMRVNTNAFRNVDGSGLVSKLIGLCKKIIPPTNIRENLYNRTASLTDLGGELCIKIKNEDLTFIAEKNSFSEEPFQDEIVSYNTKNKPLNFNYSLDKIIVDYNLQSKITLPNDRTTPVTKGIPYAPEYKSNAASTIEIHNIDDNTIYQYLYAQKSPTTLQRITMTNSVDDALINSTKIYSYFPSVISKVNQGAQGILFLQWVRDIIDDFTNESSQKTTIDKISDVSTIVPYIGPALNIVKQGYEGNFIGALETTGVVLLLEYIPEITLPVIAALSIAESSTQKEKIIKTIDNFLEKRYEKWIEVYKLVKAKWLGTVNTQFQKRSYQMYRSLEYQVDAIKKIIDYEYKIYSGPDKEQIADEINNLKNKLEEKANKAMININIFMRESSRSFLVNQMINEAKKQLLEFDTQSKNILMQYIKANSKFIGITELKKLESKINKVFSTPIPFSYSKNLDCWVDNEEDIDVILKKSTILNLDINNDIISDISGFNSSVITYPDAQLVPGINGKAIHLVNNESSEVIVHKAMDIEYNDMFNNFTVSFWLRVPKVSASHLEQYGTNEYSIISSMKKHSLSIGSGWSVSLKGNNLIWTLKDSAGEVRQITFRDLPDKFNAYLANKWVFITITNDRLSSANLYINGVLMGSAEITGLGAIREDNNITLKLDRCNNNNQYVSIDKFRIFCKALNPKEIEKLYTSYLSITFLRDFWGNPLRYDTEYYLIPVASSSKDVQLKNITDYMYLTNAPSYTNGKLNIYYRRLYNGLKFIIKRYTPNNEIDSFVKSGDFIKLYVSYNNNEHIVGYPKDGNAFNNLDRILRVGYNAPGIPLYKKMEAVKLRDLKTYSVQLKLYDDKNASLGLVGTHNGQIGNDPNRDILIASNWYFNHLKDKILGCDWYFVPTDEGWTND
Summary of the method: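 TeNt metallopeptidase activity on the fluorescent substrate [Pya⁸⁸]S39-88 (40, 50, 66, 100, 200 μM) in 20 mM Hepes pH 7.4, 100 mM NaCl, 0.1 mM DTT at 37 °C. Inhibitor absent or at 1, 10, 33, 100 μM. Rate read by RP-HPLC as the appearance of fluorescent product [Pya⁸⁸]S77-88. Lineweaver–Burk analysis; mean of three independent experiments in triplicate.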

Compound	pKi
N[C@@H](c1cccc(S(N)(=O)=O)c1)[C@H](S)C(=O)N[C@@H](Cc1ccc(O)cc1)C(=O)N[C@@H](Cc1c[nH]cn1)C(=O)NCc1ccccc1	5.02
C[C@@H](O)[C@H](NC(=O)[C@H](CCC(=O)O)NC(=O)[C@@H](Cc1ccccc1)NC(=O)C(S)[C@@H](N)CCC(=O)ON)C(=O)N[C@@H](CO)C(=O)O (mixture of isomers)	4.10
N[C@H](c1cccc(S(N)(=O)=O)c1)[C@@H](S)C(=O)N[C@@H](Cc1ccc(O)cc1)C(=O)N[C@@H](Cc1c[nH]cn1)C(=O)NCc1ccccc1	5.22
C[C@@H](O)[C@H](NC(=O)[C@H](CCC(=O)O)NC(=O)[C@@H](Cc1ccccc1)NC(=O)C(S)[C@@H](N)CCC(=O)ON)C(=O)O (mixture of isomers)	4.00
N[C@H](c1cccc(S(N)(=O)=O)c1)[C@H](S)C(=O)N[C@@H](Cc1ccc(O)cc1)C(=O)N[C@@H](Cc1c[nH]cn1)C(=O)NCc1ccccc1	5.40
N[C@@H](CS)CCS(N)(=O)=O	4.00
NC(=O)CC[C@@H](N)CS	3.60
N[C@@H](CCS(N)(=O)=O)[C@@H](S)C(=O)N[C@@H](Cc1ccc(O)cc1)C(=O)N[C@@H](Cc1cnc[nH]1)C(=O)NCc1ccccc1	5.41
N[C@@H](CCS(N)(=O)=O)[C@H](S)C(=O)N[C@@H](Cc1ccc(O)cc1)C(=O)N[C@@H](Cc1c[nH]cn1)C(=O)NCc1ccccc1	5.17
N[C@@H](CCS(N)(=O)=O)[C@H](S)C(=O)N[C@@H](Cc1ccc(O)cc1)C(=O)N[C@@H](Cc1c[nH]cn1)C(=O)O	4.82
N[C@@H](CCS(N)(=O)=O)[C@@H](S)C(=O)N[C@@H](Cc1ccc(O)cc1)C(=O)N[C@@H](Cc1c[nH]cn1)C(=O)O	5.30
N[C@@H](c1cccc(S(N)(=O)=O)c1)[C@@H](S)C(=O)N[C@@H](Cc1ccc(O)cc1)C(=O)N[C@@H](Cc1c[nH]cn1)C(=O)NCc1ccccc1	5.52
NC(CS)c1cccc(S(N)(=O)=O)c1 (stereo not drawn)	4.46
